Usually IC50 stands for the concentration that gives 50% inhibition. A high value points to a need for much substance. For orientation: pKa means the pH at which an ionisable group is half protonated. A higher pKa goes with a weaker acid or stronger base. The term bioavailability denotes dose-corrected exposure relative to a reference, in per cent. Low values mean poor availability, high ones good availability. As a reminder, the half-life is how long it takes for the measured level to halve. Lower therefore signals rapid decline. Broadly, the Cmax is the maximum level reached in the sampled fluid or tissue. Broadly, the AUC is the area under the concentration-time curve, a measure of exposure. A higher AUC goes with more exposure. As usually defined, the clearance is the volume of plasma or blood freed of the substance per unit of time. A high value points to a high capacity for elimination.

Structures are written as SMILES. In brackets after ≈: the same amount, converted by molar mass.

These results are taken from ChEMBL document CHEMBL1148412, “Discovery of a new class of anilinoquinazoline inhibitors with high affinity and specificity for the tyrosine kinase domain of c-Src” (J Med Chem, 2004).

The subject of one data set is A549. Put plainly: In vitro inhibitory concentration against proliferation of A459 cell line. The conditions noted are these: Homo sapiens.
In data set [1] the target is Proto-oncogene tyrosine-protein kinase Src (Homo sapiens, UniProt P12931). Put plainly: In vitro inhibitory concentration against src-tyrosine kinase.
In data set [2] the target is Vascular endothelial growth factor receptor 2 (Homo sapiens, UniProt P35968). The data set can be described thus: In vitro inhibitory concentration against VEGF receptor 2. The essentials:
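KDR kinase selectivity assay, using a previously reported method. IC50 is the mean of at least three independent dose-response curves.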

The nature of data set [3]: pKa was determined. In kind it is physicochemical.
Data set [4] concerns the target Fibroblast growth factor receptor 1 (Homo sapiens, UniProt P11362). Put plainly: In vitro inhibition of Fibroblast growth factor receptor (FTK).
Another data set is filed under the species Rattus norvegicus. The data set can be described thus: Percentage in free rat serum was determined. In kind it is ADME, organism-based.
Data set [5] is described as follows: Bioavailability in rat (dose 20 mg/kg p.o.). The conditions noted are these: in vivo, po.
Data set [6] can be described thus: Vdss in rat i.v. at 2 mg/kg concentration. In kind it is ADME, organism-based. The arrangement: dose 2 mg/kg, route intravenous. The conditions noted are these: in vivo, iv, read-out: Vdss. In short, it runs like this: (§1)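 Single-dose rat pharmacokinetics: intravenous 2 mg/kg in 25% (w/v) hydroxypropyl-β-cyclodextrin/Sorenson's phosphate buffer (pH 5.5), or oral 20 mg/kg. Oral parameters are Cmax, AUC0-∞ and 24 h blood level. Intravenous parameters are clearance, terminal half-life and Vdss. Bioavailability (F) is derived from the oral and intravenous arms.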

The nature of data set [7]: Half life in rat i.v. at 2 mg/kg concentration. In kind it is ADME, organism-based. The settings on record: in vivo, iv. The arrangement: dose 2 mg/kg, route intravenous. The essentials:
as §1

The target of data set [8] is Vascular endothelial growth factor receptor 1 (Homo sapiens, UniProt P17948). The data set can be described thus: Inhibition of Vascular endothelial growth factor receptor 1.
The nature of data set [9]: Cmax in rat p.o. at 20 mg/kg concentration. In kind it is ADME, organism-based. The arrangement: dose 20 mg/kg, route oral. The settings on record: in vivo, po. The essentials: as §1
Data set [10] can be described thus: Solubility was determined. Format: physicochemical.
Data set [11] is described as follows: C24h in rat p.o. at 20 mg/kg concentration. Format: ADME, organism-based. The arrangement: dose 20 mg/kg, route oral. The settings on record: in vivo, po, read-out: C24h. The essentials: as §1
Data set [12] is described as follows: AUC in rat p.o. at 20 mg/kg concentration. Set-up: dose 20 mg/kg, route oral. In kind it is ADME, organism-based. The conditions noted are these: plasma, po. In short, it runs like this: as §1
Another data set has as its target Angiopoietin-1 receptor (Homo sapiens, UniProt Q02763). Put plainly: Inhibition of Tyrosine protein kinase receptor TIE-2.
The nature of data set [13]: Cl in rat i.v. at 2 mg/kg concentration. Format: ADME, organism-based. The conditions noted are these: in vivo, iv. The arrangement: dose 2 mg/kg, route intravenous. The essentials:
as §1

A short description of data set [14]: Total body clearance in rat i.v. at 2 mg/kg concentration. In kind it is ADME, organism-based. The arrangement: dose 2 mg/kg, route intravenous. The conditions noted are these: in vivo, iv. The essentials: as §1

Chain of Proto-oncogene tyrosine-protein kinase Src (P12931 2-536 limits assumed): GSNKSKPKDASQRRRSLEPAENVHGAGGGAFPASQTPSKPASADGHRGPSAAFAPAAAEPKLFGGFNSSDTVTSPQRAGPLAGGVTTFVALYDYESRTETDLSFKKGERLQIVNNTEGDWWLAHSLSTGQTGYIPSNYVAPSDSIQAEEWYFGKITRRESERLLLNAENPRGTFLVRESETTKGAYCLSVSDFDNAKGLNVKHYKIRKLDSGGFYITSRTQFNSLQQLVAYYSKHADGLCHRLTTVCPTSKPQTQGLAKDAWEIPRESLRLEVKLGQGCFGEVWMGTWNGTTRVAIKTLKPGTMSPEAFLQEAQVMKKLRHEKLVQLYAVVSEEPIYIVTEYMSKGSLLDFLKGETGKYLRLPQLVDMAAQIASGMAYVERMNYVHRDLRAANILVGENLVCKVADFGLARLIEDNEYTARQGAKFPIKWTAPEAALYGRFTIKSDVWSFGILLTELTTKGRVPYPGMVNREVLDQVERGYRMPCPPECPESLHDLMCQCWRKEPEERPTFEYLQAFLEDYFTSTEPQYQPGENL
Chain of Vascular endothelial growth factor receptor 2 (P35968 whole entry): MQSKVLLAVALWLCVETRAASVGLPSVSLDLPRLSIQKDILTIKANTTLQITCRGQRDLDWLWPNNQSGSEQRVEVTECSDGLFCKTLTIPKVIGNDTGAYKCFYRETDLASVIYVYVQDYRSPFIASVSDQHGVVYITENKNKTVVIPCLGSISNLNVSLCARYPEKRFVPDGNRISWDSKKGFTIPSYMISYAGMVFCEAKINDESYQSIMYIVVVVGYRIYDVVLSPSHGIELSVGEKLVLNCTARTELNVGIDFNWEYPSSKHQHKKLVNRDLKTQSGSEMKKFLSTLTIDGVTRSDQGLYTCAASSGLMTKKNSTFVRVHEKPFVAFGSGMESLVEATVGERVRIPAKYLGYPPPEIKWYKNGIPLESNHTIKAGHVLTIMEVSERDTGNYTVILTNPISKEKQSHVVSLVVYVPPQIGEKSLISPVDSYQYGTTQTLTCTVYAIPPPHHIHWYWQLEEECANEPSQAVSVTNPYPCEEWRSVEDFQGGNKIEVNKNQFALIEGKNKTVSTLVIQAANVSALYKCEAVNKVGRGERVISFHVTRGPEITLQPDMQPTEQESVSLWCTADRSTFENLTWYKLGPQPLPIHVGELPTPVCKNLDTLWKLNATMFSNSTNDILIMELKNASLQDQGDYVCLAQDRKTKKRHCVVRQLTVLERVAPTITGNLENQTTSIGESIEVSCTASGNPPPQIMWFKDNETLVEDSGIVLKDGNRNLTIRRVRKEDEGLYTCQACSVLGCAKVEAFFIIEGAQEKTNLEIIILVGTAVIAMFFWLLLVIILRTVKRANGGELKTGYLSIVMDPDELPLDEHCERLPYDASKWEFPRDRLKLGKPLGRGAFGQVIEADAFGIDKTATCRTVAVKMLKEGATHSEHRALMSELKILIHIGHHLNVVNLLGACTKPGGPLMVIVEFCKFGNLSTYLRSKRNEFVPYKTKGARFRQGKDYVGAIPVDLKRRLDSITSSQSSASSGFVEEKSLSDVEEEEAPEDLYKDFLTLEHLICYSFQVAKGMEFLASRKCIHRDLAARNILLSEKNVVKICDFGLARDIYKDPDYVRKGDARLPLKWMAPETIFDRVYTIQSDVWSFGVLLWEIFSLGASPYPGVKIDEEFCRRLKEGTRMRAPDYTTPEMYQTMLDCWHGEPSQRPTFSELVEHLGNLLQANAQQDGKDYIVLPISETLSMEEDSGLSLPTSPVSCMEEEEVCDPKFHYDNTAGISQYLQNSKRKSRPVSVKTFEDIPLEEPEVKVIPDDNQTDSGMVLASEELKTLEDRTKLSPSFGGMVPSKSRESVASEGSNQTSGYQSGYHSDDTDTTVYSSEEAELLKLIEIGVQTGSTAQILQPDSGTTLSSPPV
Chain of Fibroblast growth factor receptor 1 (P11362 whole entry): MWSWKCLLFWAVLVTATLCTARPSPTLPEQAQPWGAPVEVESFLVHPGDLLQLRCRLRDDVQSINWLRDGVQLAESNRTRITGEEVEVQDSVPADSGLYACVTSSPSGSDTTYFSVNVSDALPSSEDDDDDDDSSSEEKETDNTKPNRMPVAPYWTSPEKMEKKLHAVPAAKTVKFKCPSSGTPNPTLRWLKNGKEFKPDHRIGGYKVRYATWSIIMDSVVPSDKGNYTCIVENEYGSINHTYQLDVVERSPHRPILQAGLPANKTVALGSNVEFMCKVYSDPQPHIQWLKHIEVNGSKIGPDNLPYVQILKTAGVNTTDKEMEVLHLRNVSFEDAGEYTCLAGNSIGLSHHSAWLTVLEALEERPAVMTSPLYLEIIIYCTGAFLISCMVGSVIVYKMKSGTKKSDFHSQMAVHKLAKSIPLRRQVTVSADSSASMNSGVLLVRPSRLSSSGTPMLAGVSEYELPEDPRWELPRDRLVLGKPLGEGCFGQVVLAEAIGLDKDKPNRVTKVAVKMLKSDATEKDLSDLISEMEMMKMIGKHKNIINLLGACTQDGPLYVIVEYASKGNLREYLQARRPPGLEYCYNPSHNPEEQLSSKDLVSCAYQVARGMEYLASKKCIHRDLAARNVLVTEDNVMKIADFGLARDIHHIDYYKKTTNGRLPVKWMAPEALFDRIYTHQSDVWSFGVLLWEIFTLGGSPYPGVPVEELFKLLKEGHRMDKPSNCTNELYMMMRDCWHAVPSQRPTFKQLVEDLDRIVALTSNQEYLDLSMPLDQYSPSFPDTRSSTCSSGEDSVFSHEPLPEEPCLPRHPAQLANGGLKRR
Chain of Vascular endothelial growth factor receptor 1 (P17948 whole entry): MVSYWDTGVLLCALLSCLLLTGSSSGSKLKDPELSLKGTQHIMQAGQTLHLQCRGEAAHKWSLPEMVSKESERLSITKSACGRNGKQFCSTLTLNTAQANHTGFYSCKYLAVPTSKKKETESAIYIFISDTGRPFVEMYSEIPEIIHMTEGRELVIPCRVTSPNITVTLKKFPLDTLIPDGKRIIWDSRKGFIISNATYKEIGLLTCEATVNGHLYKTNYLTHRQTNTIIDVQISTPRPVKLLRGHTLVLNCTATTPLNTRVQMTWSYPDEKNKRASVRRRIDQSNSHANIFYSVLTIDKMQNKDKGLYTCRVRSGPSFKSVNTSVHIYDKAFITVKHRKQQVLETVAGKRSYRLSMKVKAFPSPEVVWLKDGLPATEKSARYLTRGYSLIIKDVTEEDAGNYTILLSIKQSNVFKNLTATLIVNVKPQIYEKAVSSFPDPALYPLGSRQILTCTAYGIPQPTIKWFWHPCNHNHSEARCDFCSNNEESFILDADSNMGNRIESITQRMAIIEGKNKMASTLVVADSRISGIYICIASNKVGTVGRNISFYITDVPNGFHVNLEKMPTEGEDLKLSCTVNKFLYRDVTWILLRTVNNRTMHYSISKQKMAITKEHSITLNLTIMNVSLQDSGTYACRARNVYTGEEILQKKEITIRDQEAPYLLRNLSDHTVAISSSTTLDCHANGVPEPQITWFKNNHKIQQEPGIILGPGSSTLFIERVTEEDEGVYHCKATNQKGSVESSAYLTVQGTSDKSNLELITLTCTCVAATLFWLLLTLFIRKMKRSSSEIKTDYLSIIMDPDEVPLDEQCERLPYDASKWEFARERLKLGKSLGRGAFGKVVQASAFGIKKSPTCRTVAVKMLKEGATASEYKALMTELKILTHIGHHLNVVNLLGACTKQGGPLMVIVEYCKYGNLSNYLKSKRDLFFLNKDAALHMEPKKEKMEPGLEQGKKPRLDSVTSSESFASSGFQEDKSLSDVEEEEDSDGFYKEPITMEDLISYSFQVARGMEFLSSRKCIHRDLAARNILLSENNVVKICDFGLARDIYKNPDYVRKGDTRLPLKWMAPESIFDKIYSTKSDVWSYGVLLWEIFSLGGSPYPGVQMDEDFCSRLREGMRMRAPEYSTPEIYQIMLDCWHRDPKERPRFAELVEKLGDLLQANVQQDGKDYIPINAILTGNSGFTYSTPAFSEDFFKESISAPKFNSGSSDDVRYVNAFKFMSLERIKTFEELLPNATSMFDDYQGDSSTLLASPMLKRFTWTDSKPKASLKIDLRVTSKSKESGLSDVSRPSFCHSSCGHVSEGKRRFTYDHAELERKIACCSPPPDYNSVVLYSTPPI

`COc1cc2c(Nc3c(F)ccc4c3OCO4)ncnc2cc1OCCCN1CCOCC1`: the IC50 is 450 nM in the data set on A549, 28 nM in data set [1] and 8160 nM in data set [2].

As to `COc1cc2c(Nc3cccc4c3OC(F)(F)O4)ncnc2cc1OCCCN1CCOCC1`, the 50% inhibitory concentration (IC50) in data set [1] stood at 270 nM.

In the case of `COc1cc2c(Nc3c(Cl)ccc4c3OCO4)ncnc2cc1OCCCN1CCCCC1`, the IC50 with A549 is 130 nM; in data set [1] it was less than 4 nM; in data set [4], more than 100000 nM; in data set [8], more than 100000 nM; in [2] it was 2170 nM; against Angiopoietin-1 receptor it was 11300 nM. Further, the pKa in data set [3] was determined as 9.7. The compound further had an Activity in the data set listed under Rattus norvegicus of 13.7%. The bioavailability in data set [5] came to 86%. In data set [6], the Vd came out at 14.4 L/kg. In addition, in [7], the half-life is 5.8 h. The peak level in data set [9] (Cmax) was 2960 nM. Also, the solubility in data set [10] (read-out: S) is more than 2000 µM. Also, the concentration at 24 h in [11] amounted to 80 nM. The AUC in [12] was found to be 7900 ng·h/mL. The clearance in [13] stood at 36 mL/min/kg.

In data set [1], `COc1cc2c(Nc3cccc4cc[nH]c34)ncnc2cc1OCCCN1CCOCC1` registered an IC50 of 260 nM.

Take `COc1cccc(Nc2ncnc3cc(OC)c(OC)cc23)c1`: in data set [1], half-maximal inhibition (IC50) required 253 nM.

With `COc1cc2c(Nc3c(Cl)ccc4ccoc34)ncnc2cc1OCCCN1CCOCC1`, the IC50 was found to be 260 nM in the data set on A549, 10 nM in [1] and 1380 nM in data set [2].

With `COc1cc2c(Nc3ccc4c(c3)OCO4)ncnc2cc1OCCCN1CCOCC1`, in [1], the IC50 worked out at 760 nM.

With `COc1cccc(Nc2ncnc3cc(OCCCN4CCOCC4)c(OC)cc23)c1`, the values for the IC50 (in the data set with A549; in data set [1]; in data set [2]) were 1050 nM, 37 nM and 1110 nM, respectively.

With `COc1cc2c(Nc3c(Cl)ccc4c3OCO4)ncnc2cc1OCC1CCN(C)CC1`, the IC50 was 260 nM with A549, more than 100000 nM in data set [4], more than 100000 nM in data set [8] and 15600 nM in [2]. Also, the pKa in data set [3] was 9.4. This compound also registered an Activity in the data set filed under Rattus norvegicus of 9.8%. This compound also displayed a bioavailability in data set [5] of 37%. The Vd in [6] amounted to 17 L/kg. This compound yielded a clearance in data set [14] of 49 mL/min/kg. This compound also had a half-life in data set [7] of 5.7 h. Moreover, in data set [9], the Cmax is 910 nM. For the same compound, in data set [10] (read-out: S), the solubility is more than 3300 µM. For the same compound, the concentration at 24 h in [11] was 60 nM. This compound also yielded an AUC in data set [12] of 2500 ng·h/mL.

In data set [1], `COc1cc2c(Nc3cccc4[nH]ccc34)ncnc2cc1OCCCN1CCOCC1` had an IC50 of 177 nM.

On to `COc1cc2c(Nc3cccc4c3OCO4)ncnc2cc1OCCCN1CCOCC1`, for which the values for the IC50 (with A549; in [1]; in data set [2]) were 210 nM, 14 nM and 4960 nM, respectively.

With `COc1ccccc1Nc1ncnc2cc(OCCCN3CCOCC3)c(OC)cc12`, the IC50 in data set [1] worked out at 560 nM. That is a sub-micromolar value.

As to `COc1cc2c(Nc3cccc4c3OCC4)ncnc2cc1OCCCN1CCOCC1`, in [1], inhibition was half-maximal at 433 nM (IC50).

Turning to `COc1cc2c(Nc3cccc4c3OCCO4)ncnc2cc1OCCCN1CCOCC1`, inhibition in data set [1] was half-maximal at 370 nM (IC50).

Consider `COc1cc2c(Nc3cccc4occc34)ncnc2cc1OCCCN1CCOCC1`, for which the IC50 was determined as 16 nM in [1] and 250 nM in [2].

For `COc1cc2c(Nc3cccc4ccoc34)ncnc2cc1OCCCN1CCOCC1`, the IC50 came to 30 nM in [1] and 410 nM in [2].

For the compound `COc1ccc(Cl)c(Nc2ncnc3cc(OCCCN4CCOCC4)c(OC)cc23)c1`, the values for the IC50 (in the data set with A549; in data set [1]; in data set [2]) were 310 nM, 10 nM and 1180 nM, respectively.

`COc1cc2c(Nc3cccc4c(Cl)coc34)ncnc2cc1OCCCN1CCOCC1`: the IC50 in [1] was less than 4 nM; in [2] it was 100 nM.

On to `COc1cc2c(Nc3c(Br)ccc4c3OCO4)ncnc2cc1OCCCN1CCOCC1`, for which the IC50 in the data set with A549 was 140 nM; in data set [1], less than 4 nM; in data set [2], 42600 nM.

For the compound `COc1cc2ncnc(Nc3c(Cl)ccc4c3OCO4)c2cc1OCCCN1CCOCC1`, the IC50 in the data set on A549 was 1200 nM; in data set [1] it was 50 nM; in data set [2], 73800 nM.

For `COc1cc2c(Nc3c(Cl)ccc4occc34)ncnc2cc1OCCCN1CCOCC1`, the results for the IC50 (in the data set on A549; in data set [1]; in [2]) were 230 nM, 10 nM and 1230 nM, respectively.

In the case of `COc1cc2c(Nc3cccc4c(Cl)c[nH]c34)ncnc2cc1OCCCN1CCOCC1`, the figures for the IC50 (with A549; in data set [1]; in [2]) were 980 nM, 20 nM and 2320 nM, respectively.

Take `COc1ccc(Nc2ncnc3cc(OCCCN4CCOCC4)c(OC)cc23)cc1`: in data set [1], the midpoint of inhibition, the IC50, lay at 477 nM.

Take `COc1cc2c(Nc3c(Cl)ccc4c3OCO4)ncnc2cc1OCc1ccnc(C#N)c1`: the results for the IC50 (in the data set with A549; in data set [1]; in data set [2]) were 230 nM, 10 nM and 77000 nM, respectively. Further, the pKa in data set [3] was 4.9. For the same compound, the Activity in the data set listed under Rattus norvegicus came out at 1.6%. In [10], this compound came in with a solubility of 10 µM (≈ 4.62 µg/mL).

As to `CCOc1ccc(Cl)c(Nc2ncnc3cc(OCCCN4CCOCC4)c(OC)cc23)c1`, half-maximal inhibition in [1] (IC50) required 963 nM.

Turning to `COc1cc2c(Nc3cccc4c3ccn4C)ncnc2cc1OCCCN1CCOCC1`, the results for the IC50 in data set [1] and in data set [2] were 40 nM and 420 nM, respectively.

Regarding `COc1cc2c(Nc3c(Cl)ccc4c3OCO4)ncnc2cc1OCCCN1CCOCC1`, the IC50 in the data set with A549 is 180 nM; in [1], less than 4 nM; in data set [4], more than 100000 nM; in [8] it was more than 100000 nM; in data set [2], 17000 nM; at Angiopoietin-1 receptor it was 17100 nM. In [3], this compound showed a pKa of 7.2. In the data set listed under Rattus norvegicus, this compound yielded an Activity of 10.5%. Further, in data set [10] (read-out: S), the solubility was determined as 71 µM (≈ 33.6 µg/mL).

For the compound `Clc1ccc2c(c1Nc1ncnc3cc(OCCCN4CCOCC4)ccc13)OCO2`, the results for the IC50 (with A549; in data set [1]; in data set [2]) were 670 nM, 10 nM and 91300 nM, respectively.
